pEC50, pIC50: −log10 of the molar value. Calls of active or inactive are those of the source.
Assays:
Rattus norvegicus [1] = species: Rattus norvegicus; assay: Positive allosteric modulation of rat alpha1beta2gamma2L GABAA receptor expressed in Xenopus laevis oocytes assessed as potentiation of GABA-induced chloride current elicitation by two-electrode voltage clamp technique relative to control; type: cell-based
Xenopus laevis [2] = assay: Anesthetic effect on prelimb-bud stage Xenopus laevis tadpole assessed as loss of swimming reflex after 3 hrs; type: functional, organism-based
[3] = Displacement of [35S]TBPS from rat picrotoxin binding site of GABAA receptor after 2 hrs by scintillation counting analysis
Outline: (§1)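 [35S]TBPS binding inhibition; duplicate experiments each run in triplicate, mean ± SEM. Highest concentration tested 30 μM; IC50 from fitted binding curve, with maximal displacement noted where inhibition was partial.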

Rattus norvegicus [4] = species: Rattus norvegicus; assay: Positive allosteric modulation of rat alpha1beta2gamma2L GABAA receptor expressed in Xenopus laevis oocytes assessed as potentiation of GABA-induced chloride current elicitation at 10 uM by two-electrode voltage clamp technique relative to control; type: cell-based
Rattus norvegicus [5] = species: Rattus norvegicus; assay: Positive allosteric modulation of rat alpha1beta2gamma2L GABAA receptor expressed in Xenopus laevis oocytes assessed as potentiation of GABA-induced chloride current elicitation at 1 uM by two-electrode voltage clamp technique relative to control; type: cell-based
Rattus norvegicus [6] = species: Rattus norvegicus; assay: Positive allosteric modulation of rat alpha1beta2gamma2L GABAA receptor expressed in Xenopus laevis oocytes assessed as potentiation of GABA-induced chloride current elicitation at 0.1 uM by two-electrode voltage clamp technique relative to control; type: cell-based
Rattus norvegicus [7] = species: Rattus norvegicus; assay: […] of rat alpha1beta2gamma2L GABAA receptor expressed in Xenopus laevis oocytes assessed as chloride current elicitation at 10 uM by two-electrode voltage clamp technique relative to GABA; type: cell-based
Outline: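 Rat α1β2γ2L GABAA receptors expressed in Xenopus oocytes, at least four oocytes. Direct current gated by 10 μM compound without GABA, expressed as the ratio of compound-only current to current evoked by 2 μM GABA; mean ± SEM.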

Xenopus laevis [8] = assay: Anesthetic effect on prelimb-bud stage Xenopus laevis tadpole assessed as loss of righting reflex after 3 hrs; type: functional, organism-based
Xenopus laevis [9] = assay: Anesthetic effect on prelimb-bud stage Xenopus laevis tadpole assessed as loss of righting reflex at 10 uM after 3 hrs; type: functional, organism-based
Xenopus laevis [10] = assay: Anesthetic effect on prelimb-bud stage Xenopus laevis tadpole assessed as loss of swimming reflex at 10 uM after 3 hrs; type: functional, organism-based
Rattus norvegicus [11] = species: Rattus norvegicus; assay: Displacement of [35S]TBPS from rat picrotoxin binding site of GABAA receptor at 30 uM after 2 hrs by scintillation counting analysis; outline: as §1
HEK293 [12] = assay: Positive allosteric modulation of wild type rat alpha1beta2gamma2L GABAA receptor expressed in HEK293 cells assessed as longest-lived intracluster open time at 20 uM by […] relative to control; type: cell-based
HEK293 [13] = assay: Positive allosteric modulation of wild type rat alpha1beta2gamma2L GABAA receptor expressed in HEK293 cells assessed as longest-lived intracluster closed time at 20 uM by […] relative to control; type: cell-based
[14] = Lipophilicity, log P of the compound; type: physicochemical; details: octanol/water
HEK293 [15] = assay: Positive allosteric modulation of wild type rat alpha1beta2gamma2L GABAA receptor expressed in HEK293 cells assessed as OT long at 20 uM by […]; type: cell-based
Outline: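 Single-channel recording of rat wild-type α1β2γ2L GABAA receptors. Receptors were activated by 50 μM GABA with or without 20 μM compound, in 4-7 patches. Intracluster open-time histograms were fitted to sums of two or three exponentials, and the long open-time component was taken from the fit.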

HEK293 [16] = assay: Positive allosteric modulation of rat alpha1S240Lbeta2gamma2L GABAA receptor mutant expressed in HEK293 cells assessed as potentiation of GABA-induced chloride current elicitation at 20 uM by […] relative to control; type: cell-based
Outline: (§2)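 HEK 293 cells expressing wild-type or α1 mutant receptors, whole-cell recording. Peak currents elicited by GABA at 5 μM for wild type or 10 μM for mutants (11–17% of maximal), with or without 20 μM compound. Mean ± S.D., 4–7 cells per receptor–compound combination.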

Mus musculus [17] = assay: Anesthetic effect in mouse assessed as recovery of righting reflex at 8 to 16 mg/kg, iv; type: functional; details: dose mg/kg 8-16
Outline: (§3)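 Mice were given intravenous tail-vein injections at 8 and 16 mg/kg. The compound was in 22.5% aqueous 2-(hydroxypropyl)-β-cyclodextrin. Anesthesia was defined as loss of righting reflex, and onset, duration and recovery of the reflex were followed.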

Mus musculus [18] = assay: Anesthetic effect in mouse assessed as recovery of righting reflex at 1 to 8 mg/kg, iv; type: functional; details: dose mg/kg 1-8
Outline: (§4)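 Mice, tail vein injection; compound in 22.5% aqueous 2-(hydroxypropyl)-β-cyclodextrin, lower doses by serial dilution of the 8 mg/kg stock with 0.9% saline. Anesthesia scored as loss of righting reflex; duration of LRR recorded at each dose.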

Mus musculus [19] = assay: Anesthetic effect in mouse assessed as duration of loss of righting reflex at 8 mg/kg, iv; type: functional
Outline: (§5)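 Tail-vein injection in mice, with anesthesia read as loss of righting reflex (LRR): duration, onset and recovery scored. Compounds were dissolved in 22.5% aqueous 2-(hydroxypropyl)-β-cyclodextrin. Lower doses came from serial dilution of the 8 mg/kg solution with 0.9% saline. Doses tested were 1, 2, 4 and 8 mg/kg.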

Mus musculus [20] = assay: Anesthetic effect in mouse assessed as onset of loss of righting reflex at 8 to 16 mg/kg, iv; type: functional; details: dose mg/kg 8-16; outline: as §3
HEK293 [21] = assay: Positive allosteric modulation of rat alpha1W245Lbeta2gamma2L GABAA receptor mutant expressed in HEK293 cells assessed as potentiation of GABA-induced chloride current elicitation at 20 uM by […] relative to control; type: cell-based; outline: as §2
Mus musculus [22] = assay: Anesthetic effect in mouse assessed as duration of loss of righting reflex at 4 mg/kg, iv; type: functional; outline: as §5
HEK293 [23] = assay: Positive allosteric modulation of rat alpha1Q241Lbeta2gamma2L GABAA receptor mutant expressed in HEK293 cells assessed as potentiation of GABA-induced chloride current elicitation at 20 uM by […] relative to control; type: cell-based; outline: as §2
Mus musculus [24] = assay: Anesthetic effect in mouse assessed as duration of loss of righting reflex at 1 mg/kg, iv; type: functional, organism-based; set-up: dose 1 mg/kg; outline: as §5
Mus musculus [25] = assay: Anesthetic effect in mouse assessed as duration of loss of righting reflex at 2 mg/kg, iv; type: functional; outline: as §5
HEK293 [26] = assay: Positive allosteric modulation of wild type rat alpha1beta2gamma2L GABAA receptor expressed in HEK293 cells assessed as potentiation of GABA-induced chloride current elicitation at 20 uM by […] relative to control; type: cell-based; outline: as §2
Mus musculus [27] = assay: Anesthetic effect in mouse assessed as onset of loss of righting reflex at 1 to 8 mg/kg, iv; type: functional; details: dose mg/kg 1-8; outline: as §5
Mus musculus [28] = assay: Anesthetic effect in mouse assessed as duration of loss of righting reflex at 16 mg/kg, iv; type: functional; outline: as §4

| Structure (SMILES) | Activity (Rattus norvegicus [1]) | pEC50 (Xenopus laevis [2]) | pIC50 [3] | Ratio (Rattus norvegicus [4]) | Ratio (Rattus norvegicus [5]) | Ratio (Rattus norvegicus [6]) | Ratio (Rattus norvegicus [7]) | pEC50 (Xenopus laevis [8]) | Ratio (HEK293 [12]) | Ratio (HEK293 [13]) | logP [14] | TIME (HEK293 [15]) | also measured |
| --- | --- | --- | --- | --- | --- | --- | --- | --- | --- | --- | --- | --- | --- |
| CO[C@H]1[C@H]2CC[C@@H]3[C@H](CC[C@@]4(C)C(=O)CC[C@@H]34)[C@]2(C)CC[C@@H]1O | Dose-dependent effect | 5.53 | 6.70 | 12.2 | 3.67 | 1.21 | 0.05 | 6.23 | – | – | – | – | – |
| CO[C@H]1C[C@@]2(C)[C@@H](CC[C@@H]3[C@@H]2CC[C@]2(C)C(=O)CC[C@@H]32)C[C@@H]1O | Dose-dependent effect | < 5.00 | 5.66 | 3.39 | 1.04 | 0.84 | 0.08 | 5.29 | – | – | – | – | – |
| CO[C@H]1[C@H](O)CC[C@]2(C)[C@H]3CC[C@]4(C)C(=O)CC[C@H]4[C@@H]3CC[C@@H]12 | Dose-dependent effect | – | < 4.52 | 0.91 | 1.01 | 1.08 | 0.12 | – | – | – | – | – | Activity (Xenopus laevis [9]): inactive; Activity (Xenopus laevis [10]): inactive; inhibition (Rattus norvegicus [11]): 45% |
| C[C@@]12CC[C@@H]3[C@@H]4CC[C@H](O)C[C@H]4CC[C@H]3[C@@H]1CC(=O)C2 | Dose-dependent effect | 5.26 | 6.62 | 10.5 | 2.43 | 0.97 | 0.02 | 5.94 | 0.2 | 0.11 | 3.24 | 9.8 ms | – |
| CO[C@@H]1C[C@]2(C)[C@H](CC[C@@H]3[C@@H]2CC[C@@]2(C)C(=O)CC[C@@H]32)C[C@H]1O | Dose-dependent effect | < 5.00 | 5.19 | 1.53 | 0.93 | 0.93 | -0.01 | 5.62 | – | – | – | – | – |
| CO[C@H]1[C@H](O)CC[C@]2(C)[C@H]3CC[C@]4(C)CC(=O)C[C@H]4[C@@H]3CC[C@@H]12 | Dose-dependent effect | 4.87 | 5.18 | 0.69 | 0.72 | 0.88 | 0.02 | 5.50 | – | – | – | – | inhibition (Rattus norvegicus [11]): 65% |
| CO[C@H]1[C@H]2CC[C@H]3[C@@H]4CC(=O)C[C@]4(C)CC[C@@H]3[C@]2(C)CC[C@@H]1O | Dose-dependent effect | 5.76 | 7.08 | 16 | 6.48 | 1.41 | 0.08 | 6.47 | 0.53 | 0.06 | 3.19 | 17.7 ms | Ratio (HEK293 [16]): 9.4; Time (Mus musculus [17]): 1 min; Time (Mus musculus [18]): 1 min; Time (Mus musculus [19]): 9 min; Time (Mus musculus [20]): <30 s; Ratio (HEK293 [21]): 0.9; Time (Mus musculus [22]): 5 min; Ratio (HEK293 [23]): 1.3; Activity (Mus musculus [24]): inactive; Time (Mus musculus [25]): 1 min; Ratio (HEK293 [26]): 9.2; Time (Mus musculus [27]): <30 s |
| CC(=O)[C@H]1CC[C@H]2[C@@H]3CC[C@H]4C[C@H](O)CC[C@]4(C)[C@H]3CC[C@]12C [BREXANOLONE] | Dose-dependent effect | – | 7.13 | 9.65 | 3.89 | 1.26 | 0.37 | – | – | – | 4.46 | – | – |
| C[C@@]12CC[C@H]3[C@@H](CC[C@@H]4C[C@@H](O)CC[C@]43C)[C@@H]1CC(=O)C2 | Dose-dependent effect | 5.76 | 7.09 | 34.7 | 7.72 | 1.42 | 0.15 | 6.26 | 0.57 | 0.05 | 3.71 | 12.4 ms | Ratio (HEK293 [16]): 7.6; Time (Mus musculus [17]): 1 min; Time (Mus musculus [18]): 1 min; Time (Mus musculus [19]): 3 min; Time (Mus musculus [20]): <30 s; Ratio (HEK293 [21]): 1; Ratio (HEK293 [23]): 1.3; Time (Mus musculus [28]): 7 min; Ratio (HEK293 [26]): 7.8; Time (Mus musculus [27]): <30 s |
| CO[C@H]1C[C@@]2(C)[C@@H](CC[C@H]3[C@@H]4CC(=O)C[C@@]4(C)CC[C@@H]32)C[C@@H]1O | Dose-dependent effect | 5.03 | 5.90 | 4.48 | 1.23 | 0.92 | 0.01 | 5.50 | – | – | – | – | – |
| C[C@@]12CC[C@H](O)C[C@H]1CC[C@H]1[C@@H]3CC(=O)C[C@@H]3CC[C@@H]12 | Dose-dependent effect | – | 5.82 | 3.56 | 1.13 | 0.93 | 0.01 | 5.44 | 0.53 | 0.21 | – | 16.1 ms | Activity (Xenopus laevis [10]): inactive |
| C[C@]12CC[C@H]3[C@@H](CC[C@H]4C[C@H](O)CC[C@@]43C)[C@@H]1CC(=O)C2 | Dose-dependent effect | 5.12 | 6.05 | 9.98 | 1.38 | 1.01 | -0.02 | 5.44 | – | – | – | – | – |
| CC(=O)[C@H]1CC[C@H]2[C@@H]3CC[C@H]4C[C@H](O)CC[C@]4(C)[C@H]3C(=O)C[C@]12C [ALFAXALONE] | – | – | – | – | – | – | – | – | – | – | – | – | Time (Mus musculus [17]): 1 min; Time (Mus musculus [18]): 1 min; Time (Mus musculus [20]): <30 s; Time (Mus musculus [28]): 4 min; Time (Mus musculus [27]): <30 s |
| O=C1C[C@@H]2CC[C@H]3[C@@H](CC[C@@H]4C[C@@H](O)CC[C@H]43)[C@@H]2C1 | Dose-dependent effect | – | 5.69 | 1.65 | 0.76 | 0.8 | 0 | – | 0.49 | 0.27 | 2.77 | 11.5 ms | Activity (Xenopus laevis [9]): inactive; Activity (Xenopus laevis [10]): inactive; inhibition (Rattus norvegicus [11]): 88% |
| CO[C@@H]1C[C@]2(C)[C@H](CC[C@H]3[C@@H]4CC(=O)C[C@]4(C)CC[C@@H]32)C[C@H]1O | Dose-dependent effect | 4.99 | 5.52 | 2.95 | 1.03 | 0.91 | 0.01 | 5.54 | – | – | – | – | – |
